The subject of assay [1] is Saccharomyces cerevisiae. The experiment in a line: Inhibition of Saccharomyces cerevisiae RS188 expressing wild type erg6 by agar diffusion assay. It is filed as functional, organism-based. A general note: A growth-free zone around the sample is the usual read-out of agar diffusion tests.
Assay [2] relates to Saccharomyces cerevisiae. The experiment in a line: Inhibition of Saccharomyces cerevisiae RS322 expressing Rad52.erg6 by agar diffusion assay. Format: functional.
Assay [3] has as its system Saccharomyces cerevisiae. Nature of the assay: Inhibition of pRAD52 recombination repair gene/topoisomerase 1 deficient Saccharomyces cerevisiae RS321N carrying pRAD52 in glucose medium by microtiter plate assay. It is filed as functional, organism-based. In short, it runs like this: (§1)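 Yeast in minimal medium with galactose or glucose at 2% final. Samples are dissolved in 10% DMSO at 10× final concentration and added 1:10 to the cell suspension in triplicate, with 10% DMSO wells as controls. Plates are incubated at 30 °C in high humidity for 48-72 h and read when control growth reaches OD 0.15-0.25. Inhibition = 1 − (ODtest − ODblank)/(ODplate median − ODblank); IC50 in µg/mL.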

The subject of assay [4] is Saccharomyces cerevisiae. Nature of the assay: Inhibition of Saccharomyces cerevisiae RS321 expressing Rad52.erg6.top1 by agar diffusion assay. Format: functional.
Assay [5] has as its system Saccharomyces cerevisiae. The experiment in a line: Inhibition of Saccharomyces cerevisiae RS321NYCp50 in galactose medium by microtiter plate assay. It is filed as functional, organism-based. In short, it runs like this:
as §1

The subject of assay [6] is Saccharomyces cerevisiae. The experiment in a line: Inhibition of pRAD52 recombination repair gene/topoisomerase 1 deficient Saccharomyces cerevisiae RS321N carrying pRAD52 in galactose medium by microtiter plate assay. Format: functional, organism-based. In short, it runs like this: as §1
The next assay has as its system A549. The experiment in a line: Cytotoxicity against human A549 cells by XTT assay. It is filed as functional, cell-based. On the technique in general: Formazan colour is commonly taken as a measure of viable cells.
Another assay deals with HeLa. The experiment in a line: Cytotoxicity against human HeLa cells by XTT assay. Format: functional, cell-based.

≈ marks a conversion by molar mass, not a printed value.

The values that follow come from ChEMBL document CHEMBL1154561, “Bioactive compounds from Combretum erythrophyllum” (J Nat Prod, 2000).

As a reminder, the IC50 is the concentration needed to halve the response being measured. In the case of `COc1ccc(/C=C\c2cc(OC)c(OC)c(OC)c2)c(O)c1O` [COMBRETASTATIN A-1], the IC12 turned out to be 80.1 µg/mL in the assay on Saccharomyces cerevisiae [1], 33.5 µg/mL in the assay on Saccharomyces cerevisiae [2] and 2.2 µg/mL in the assay with Saccharomyces cerevisiae [4]. For the same compound, the values for the IC50 in the assay with Saccharomyces cerevisiae [3], in the assay with Saccharomyces cerevisiae [5] and with Saccharomyces cerevisiae [6] were 18 µg/mL, 1.8 µg/mL (≈ 5.42 µM) and 53 µg/mL, respectively.

On to `COc1ccc(/C=C\c2cc(OC)c(OC)c(OC)c2)c(O[C@H]2O[C@@H](CO)[C@H](O)[C@@H](O)[C@@H]2O)c1O`, for which the 50% inhibitory concentration (IC50) is 7 µg/mL (≈ 14.2 µM) with A549; 3 µg/mL with Saccharomyces cerevisiae [3]; 1.5 µg/mL (≈ 3.03 µM) in the assay on HeLa; 13 µg/mL (≈ 26.3 µM) in the assay with Saccharomyces cerevisiae [5]; more than 100 µg/mL in the assay on Saccharomyces cerevisiae [6].

`COc1ccc(CCc2cc(OC)c(OC)c(OC)c2)c(O[C@H]2O[C@@H](CO)[C@H](O)[C@@H](O)[C@@H]2O)c1O`: the IC12 in the assay on Saccharomyces cerevisiae [1], in the assay on Saccharomyces cerevisiae [2] and with Saccharomyces cerevisiae [4] was more than 100 µg/mL throughout. The results for the IC50 in the assay with Saccharomyces cerevisiae [3], with Saccharomyces cerevisiae [5] and in the assay with Saccharomyces cerevisiae [6] were more than 100 µg/mL, 25 µg/mL (≈ 50.4 µM) and more than 100 µg/mL, respectively.
